We go through 77 compounds from ChEMBL document CHEMBL1135550, “Highly potent geminal bisphosphonates. From pamidronate disodium (Aredia) to zoledronic acid (Zometa)” (J Med Chem, 2002).

Each structure is given as a SMILES string.

Broadly, the ED50 is the dose that gives a 50% effect, or the effect in half of the subjects.

This assay relates to Rattus norvegicus. In words: Effective dose after subcutaneous administration to TPTX rats for 50% reduction of hypercalcemia. The format is functional. As to conditions: sc. Summed up: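 Young male rats (130-150 g) were thyroparathyroidectomized and allowed 4 days to recover, then fasting serum was sampled. Animals with serum Ca above 1.88 mM were discarded, and the rest were randomized into groups of 5. On days 5-8, 1,25(OH)2D3 (125 pmol/kg sc) was given with graded sc doses of bisphosphonate, and total serum calcium was measured. ED50 is the sc dose halving the hypercalcemia.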
For the compound `O=P(O)(O)C(O)(CCN1CCC(c2cccc(F)c2)CC1)P(=O)(O)O`, the ED50 is 0.03 mg/kg.

For `O=P(O)(O)C(O)(CCCCCN1CCC(c2ccccc2)CC1)P(=O)(O)O`, the median effective dose (ED50) is more than 0.3 mg/kg.

On to `CCN(CCCOc1ccccc1)CCC(O)(P(=O)(O)O)P(=O)(O)O`, for which the ED50 was 0.02 mg/kg.

As to `CN(CCCCOc1ccccc1)CCC(O)(P(=O)(O)O)P(=O)(O)O`, the ED50 is 0.004 mg/kg.

Take `CP(=O)(O)C(Nc1nccs1)P(C)(=O)O` (configuration not stated): the ED50 was more than 10 mg/kg.

As to `O=P(O)(O)C(O)(Cc1ncc[nH]1)P(=O)(O)O`, the median effective dose (ED50) is 0.005 mg/kg.

As to `CN(C)CCC(P(=O)(O)O)P(=O)(O)O`, the ED50 is 0.1 mg/kg.

Take `CNCCC(O)(P(=O)(O)O)P(=O)(O)O`: the ED50 is approximately 0.015 mg/kg.

As to `O=P(O)(O)C(O)(CCN1CCCCC1)P(=O)(O)O`, the ED50 was 0.0056 mg/kg.

In the case of `Cn1ccnc1NC(P(=O)(O)O)P(=O)(O)O`, the ED50 was 0.005 mg/kg.

Turning to `CC(N)CC(O)(P(=O)(O)O)P(=O)(O)O` (configuration not stated), the ED50 was 0.0034 mg/kg.

As to `O=P(O)(O)C(O)(C1CCCNC1)P(=O)(O)O` (configuration not stated), the 50% effective dose (ED50) is 0.25 mg/kg.

`O=P(O)(O)C(O)(C1CCNCC1)P(=O)(O)O`: the 50% effective dose (ED50) was approximately 2.5 mg/kg.

With `CC(C)c1cnc(NC(P(=O)(O)O)P(=O)(O)O)s1`, the ED50 is 0.2 mg/kg.

Consider `O=P(O)(O)C(N1CCCCC1)P(=O)(O)O`, for which the ED50 was 0.8 mg/kg.

Take `CN(CCCOc1ccc(F)cc1)CCC(O)(P(=O)(O)O)P(=O)(O)O`: the ED50 is 0.0006 mg/kg.

Take `O=P(O)(O)C(O)(Cc1nccn1Cc1ccccc1)P(=O)(O)O`: the ED50 was 0.025 mg/kg.

As for `O=P(O)(O)C(Nc1nc2ccccc2[nH]1)P(=O)(O)O`, the 50% effective dose (ED50) is more than 10 mg/kg.

In the case of `CC(=O)NCCC(O)(P(=O)(O)O)P(=O)(O)O`, the ED50 is more than 1 mg/kg.

For the compound `O=P(O)(O)C(O)(CCN1CCN(c2ccccc2)CC1)P(=O)(O)O`, the ED50 was more than 10 mg/kg.

`Cn1ccnc1CC(O)(P(=O)(O)O)P(=O)(O)O`: the ED50 was 0.0006 mg/kg.

Regarding `CN(CCCc1ccc(Cl)cc1)CCC(O)(P(=O)(O)O)P(=O)(O)O`, the ED50 is 0.0007 mg/kg.

Regarding `CCCCN(CCCOc1ccccc1)CCC(O)(P(=O)(O)O)P(=O)(O)O`, the ED50 was 0.5 mg/kg.

For the compound `NCC(O)(P(=O)(O)O)P(=O)(O)O`, the ED50 is 0.15 mg/kg.

For `CCCCCN(C)CCC(O)(P(=O)(O)O)P(=O)(O)O` [IBANDRONIC ACID], the ED50 is 0.0011 mg/kg.

Consider `CCCCc1cnc(NC(P(=O)(O)O)P(=O)(O)O)s1`, for which the ED50 is 0.0009 mg/kg.

As to `O=P(O)(O)C(O)(Cc1c[nH]c(-c2ccccc2)n1)P(=O)(O)O`, the ED50 was more than 3 mg/kg.

Turning to `CN1CCN(CCC(O)(P(=O)(O)O)P(=O)(O)O)CC1`, the ED50 was approximately 0.4 mg/kg.

Turning to `Cc1ncn(CC(O)(P(=O)(O)O)P(=O)(O)O)c1C`, the ED50 was 0.0015 mg/kg.

Take `COc1ccc(OCCCN(C)CCC(O)(P(=O)(O)O)P(=O)(O)O)cc1`: the 50% effective dose (ED50) is 0.0012 mg/kg.

As for `CN(C)CCC(N)(P(=O)(O)O)P(=O)(O)O` [LIDADRONIC ACID], the ED50 was more than 0.2 mg/kg.

Regarding `O=P(O)(O)C(O)(CCNCCCSc1ccccc1)P(=O)(O)O`, the ED50 is 0.007 mg/kg.

With `O=P(O)(O)C(Nc1nc2ccccc2s1)P(=O)(O)O`, the ED50 is more than 3 mg/kg.

As to `CC(CCc1ccccc1)NCCC(O)(P(=O)(O)O)P(=O)(O)O` (configuration not stated), the ED50 is more than 10 mg/kg.

For `NCCCCCC(O)(P(=O)(O)O)P(=O)(O)O` [NERIDRONIC ACID], the ED50 is 0.06 mg/kg.

Turning to `O=P(O)(O)C(O)(CCN1CCCCCC1)P(=O)(O)O`, the ED50 is 0.025 mg/kg.

As to `CN(CCCCCCOc1ccccc1)CCC(O)(P(=O)(O)O)P(=O)(O)O`, the ED50 is 7.5 mg/kg.

On to `O=P(O)(O)C(O)(CCCCCN1CCCC1)P(=O)(O)O`, for which the ED50 was 0.25 mg/kg.

As for `CCCN(C)CCC(O)(P(=O)(O)O)P(=O)(O)O`, the ED50 was 0.003 mg/kg.

On to `CCN(CC)CCC(O)(P(=O)(O)O)P(=O)(O)O`, for which the ED50 is 0.003 mg/kg.

Take `O=P(O)(O)C(Nc1ncc[nH]1)P(=O)(O)O`: the ED50 is approximately 0.5 mg/kg.

As to `O=P(O)(O)C(O)(CCCN1CCC(c2ccccc2)CC1)P(=O)(O)O`, the ED50 is 0.1 mg/kg.

For `O=P(O)(O)C(O)(CCNCCc1ccccc1)P(=O)(O)O`, the ED50 was 0.3 mg/kg.

In the case of `O=P(O)(O)C(O)(CCc1c[nH]cn1)P(=O)(O)O`, the 50% effective dose (ED50) was 0.02 mg/kg.

For the compound `O=P(O)(O)C(Nc1nccn1Cc1ccccc1)P(=O)(O)O`, the ED50 was 0.075 mg/kg.

As to `O=P(O)(O)C(O)(CCNCCCc1ccccc1)P(=O)(O)O`, the ED50 is 0.02 mg/kg.

Consider `O=P(O)(O)C(O)(CCNCCCOc1ccccc1)P(=O)(O)O`, for which the ED50 is 0.0012 mg/kg.

`Cc1cccc(OCCCN(C)CCC(O)(P(=O)(O)O)P(=O)(O)O)c1`: the ED50 was 0.0017 mg/kg.

For `CCCN(CCCOc1ccccc1)CCC(O)(P(=O)(O)O)P(=O)(O)O`, the ED50 is 0.01 mg/kg.

In the case of `O=P(O)(O)C(O)(CCNCCSc1ccccc1)P(=O)(O)O`, the ED50 is more than 0.2 mg/kg.

For the compound `O=P(O)(O)C(N1CCCCCC1)P(=O)(O)O` [N-(HEXAMETHYLENEIMINO)METHYLENEBISPHOSPHONIC ACID], the ED50 was 0.04 mg/kg.

With `O=P(O)(O)C(NC1CCCCCC1)P(=O)(O)O` [INCADRONIC ACID], the ED50 is 0.007 mg/kg.

With `O=P(O)(O)C(O)(Cc1c[nH]cn1)P(=O)(O)O`, the ED50 was 0.0003 mg/kg.

On to `O=P(O)(O)C(O)(CCCN1CCCC1)P(=O)(O)O`, for which the ED50 is 0.025 mg/kg.

Consider `CCc1cnc(NC(P(=O)(O)O)P(=O)(O)O)s1`, for which the ED50 was 0.0015 mg/kg.

Take `O=P(O)(O)C(Nc1ncc(CCc2ccccc2)s1)P(=O)(O)O`: the ED50 was 0.0027 mg/kg.

Turning to `O=P(O)(O)C(O)(C1CCCCN1)P(=O)(O)O` (configuration not stated), the ED50 is 0.05 mg/kg.

As for `CN(CCCSc1ccc(Cl)cc1)CCC(O)(P(=O)(O)O)P(=O)(O)O`, the ED50 was 0.0078 mg/kg.

On to `CN(CCCCc1ccccc1)CCC(O)(P(=O)(O)O)P(=O)(O)O`, for which the ED50 is 0.0004 mg/kg.

Regarding `O=P(O)(O)C(O)(CCN1CCC(c2ccc(Cl)cc2)C1)P(=O)(O)O` (configuration not stated), the ED50 was 0.0035 mg/kg.

In the case of `CCCc1cnc(NC(P(=O)(O)O)P(=O)(O)O)s1`, the ED50 was 0.002 mg/kg.

`CN(CCCOc1ccc(Cl)cc1)CCC(O)(P(=O)(O)O)P(=O)(O)O`: the ED50 is 0.0013 mg/kg.

Turning to `CCCCCN(C)C(C)CC(O)(P(=O)(O)O)P(=O)(O)O` (configuration not stated), the 50% effective dose (ED50) is 0.065 mg/kg.

On to `O=P(O)(O)C(O)(C1CNC1)P(=O)(O)O`, for which the ED50 is more than 3 mg/kg.

In the case of `CN(CCCSc1ccccc1)CCC(O)(P(=O)(O)O)P(=O)(O)O`, the ED50 is 0.00033 mg/kg.

Regarding `CN(CCCOc1ccccc1)CCCC(O)(P(=O)(O)O)P(=O)(O)O`, the ED50 was 0.1 mg/kg.

As to `O=P(O)(O)C(Nc1nccs1)P(=O)(O)O`, the 50% effective dose (ED50) is 0.005 mg/kg.

For `CN(CCCCCCc1ccccc1)CCC(O)(P(=O)(O)O)P(=O)(O)O`, the ED50 is 1.5 mg/kg.

With `CN(C)CCC(O)(P(=O)(O)O)P(=O)(O)O` [OLPADRONIC ACID], the ED50 is 0.012 mg/kg.

Turning to `O=P(O)(O)C(O)(CCN1CCC(c2ccccc2)C1)P(=O)(O)O` (configuration not stated), the median effective dose (ED50) was 0.07 mg/kg.

With `O=P(O)(O)C(O)(CCN1CCC(c2ccccc2)CC1)P(=O)(O)O`, the ED50 was approximately 0.011 mg/kg.

On to `NCCCCC(O)(P(=O)(O)O)P(=O)(O)O`, for which the ED50 is 0.02 mg/kg.

In the case of `Cc1csc(NC(P(=O)(O)O)P(=O)(O)O)n1`, the ED50 is 0.1 mg/kg.

On to `CN(C)C(P(=O)(O)O)P(=O)(O)O`, for which the ED50 was more than 3 mg/kg.

For the compound `Cc1[nH]cnc1CC(O)(P(=O)(O)O)P(=O)(O)O`, the ED50 was 0.0015 mg/kg.

With `O=P(O)(O)C(O)(CCN1CCCCCCC1)P(=O)(O)O`, the ED50 is more than 0.3 mg/kg.

Take `O=P(O)(O)C(O)(CCn1ccnc1)P(=O)(O)O`: the ED50 is 0.045 mg/kg.
